Reference: ChEMBL document CHEMBL1123811, “gem-Diphosphonate and gem-phosphonate-phosphate compounds with specific high density lipoprotein inducing activity” (1987)

Key:
Type in all cases: functional
Rattus norvegicus [1] = species: Rattus norvegicus; test: Activity to induce the elevation of alpha/beta cholesterol ratio in plasma lipids of male Wistar rats; set-up: concentration or dose not given beside the values
How it was run: (§1)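 Wistar rats on normal diet; groups were vehicle control, an internal-standard diphosphonate, and test compounds. Dosed daily for 4 days; diphosphonates were dissolved in water or suspended in 1% (carboxymethyl)cellulose, 4 mL/kg. On day 5, after overnight fast, rats were killed under ether. EDTA plasma was assayed enzymatically for HDL-C after heparin-CaCl2 precipitation of VLDL/LDL, phospholipids, triglycerides and α/β-cholesterol ratio. Results are given as % of control.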

Rattus norvegicus [2] = species: Rattus norvegicus; test: Activity to induce the elevation of HDL(High Density Lipoproteins)-Cholesterol in plasma lipids of male Wistar rats; set-up: concentration or dose not given beside the values; how it was run: as §1
Rattus norvegicus [3] = species: Rattus norvegicus; test: Activity to induce the elevation of phospholipids in plasma lipids of male Wistar rats; set-up: concentration or dose not given beside the values; how it was run: as §1
Rattus norvegicus [4] = species: Rattus norvegicus; test: Activity to induce the elevation of triglycerides in plasma lipids of male Wistar rats; set-up: concentration or dose not given beside the values; how it was run: as §1
Rattus norvegicus [5] = species: Rattus norvegicus; test: Activity to induce the elevation of HDL(High Density Lipoproteins)-Cholesterol of male Wistar rats; set-up: concentration or dose not given beside the values; how it was run: as §1
Rattus norvegicus [6] = species: Rattus norvegicus; test: Activity to induce the elevation of triglycerides of male Wistar rats; set-up: concentration or dose not given beside the values; how it was run: as §1
Rattus norvegicus [7] = species: Rattus norvegicus; test: Activity to induce the elevation of phospholipids of male Wistar rats; set-up: concentration or dose not given beside the values; how it was run: as §1
Rattus norvegicus [8] = test: Activity to induce the elevation of HDL(High Density Lipoproteins)-Cholesterol of male Wistar rats after po administration of 100 mg/kg/day
How it was run: (§2)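 Wistar rats on a normal diet were dosed daily for 4 days at the dose and route given. On day 5, after an overnight fast, they were killed under ether and blood was taken by decapitation into EDTA. Plasma HDL cholesterol was measured after heparin-CaCl2 precipitation of VLDL/LDL and is expressed as % change versus a vehicle control group.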

Rattus norvegicus [9] = test: Activity to induce the elevation of phospholipids of male Wistar rats after po administration of 100 mg/kg/day
How it was run: (§3)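 Normal-diet Wistar rats were given the test agent once daily for 4 days and killed on day 5 after an overnight fast. Total plasma phospholipids (EDTA plasma) were measured chemically by the molybdate/vanadate reaction or enzymatically (phospholipid B test). Values are % of vehicle controls.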

Rattus norvegicus [10] = test: Activity to induce the elevation of triglycerides of male Wistar rats after po administration of 100 mg/kg/day
How it was run: (§4)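 Daily dosing of normal-diet Wistar rats ran for 4 days, with sacrifice on day 5 after an overnight fast. Plasma was collected by decapitation into EDTA. Total triglycerides were measured enzymatically and expressed as % change relative to the vehicle control group.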

Rattus norvegicus [11] = species: Rattus norvegicus; test: Activity to induce the elevation of alpha/beta cholesterol ratio of male Wistar rats; set-up: concentration or dose not given beside the values; how it was run: as §1
Rattus norvegicus [12] = test: Activity to induce the elevation of alpha/beta cholesterol ratio of male Wistar rats after po administration of 100 mg/kg/day
How it was run: (§5)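 Rats (Wistar, normal diet) were treated daily for 4 days and fasted overnight, and EDTA plasma was taken on day 5. Total cholesterol was measured enzymatically, and β-lipoprotein cholesterol after heparin-CaCl2 precipitation. The α/β-cholesterol ratio is reported as % change from vehicle-treated controls.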

Rattus norvegicus [13] = test: Activity to induce the elevation of HDL(High Density Lipoproteins)-Cholesterol in plasma lipids of male Wistar rats after po administration of 100 mg/kg/day; how it was run: as §2
Rattus norvegicus [14] = test: Activity to induce the elevation of triglycerides in plasma lipids of male Wistar rats after po administration of 100 mg/kg/day; how it was run: as §4
Rattus norvegicus [15] = test: Activity to induce the elevation of alpha/beta cholesterol ratio in plasma lipids of male Wistar rats after po administration of 100 mg/kg/day; how it was run: as §5
Rattus norvegicus [16] = test: Activity to induce the elevation of phospholipids in plasma lipids of male Wistar rats after po administration of 100 mg/kg/day; how it was run: as §3
Rattus norvegicus [17] = test: Activity to induce the elevation of HDL(High Density Lipoproteins)-Cholesterol in plasma lipids of male Wistar rats after the sc administration of 5 mg/kg/day; conditions: route subcutaneous; how it was run: as §2
Rattus norvegicus [18] = test: Activity to induce the elevation of alpha/beta cholesterol ratio in plasma lipids of male Wistar rats after the sc administration of 5 mg/kg/day; conditions: route subcutaneous; how it was run: as §5
Rattus norvegicus [19] = test: Activity to induce the elevation of phospholipids in plasma lipids of male Wistar rats after the sc administration of 5 mg/kg/day; conditions: route subcutaneous; how it was run: as §3
Rattus norvegicus [20] = test: Activity to induce the elevation of triglycerides in plasma lipids of male Wistar rats after the sc administration of 5 mg/kg/day; conditions: route subcutaneous; how it was run: as §4

Row | Structure (SMILES) | HDL-cholesterol change relative to control (%) (Rattus norvegicus [5]) | Percent change in plasma triglycerides versus control (Rattus norvegicus [6]) [%] | Plasma phospholipids, % change versus control (Rattus norvegicus [7]) [%] | Percent change in alpha/beta cholesterol ratio versus control (Rattus norvegicus [11]) [%] | other results
1 | CCCCCCCCCCCCCCOc1ccc(CC(P(=O)(OCC)OCC)P(=O)(OCC)OCC)cc1 | – | – | – | – | Control (Rattus norvegicus [1]): -28%; Control (Rattus norvegicus [2]): 27%; Control (Rattus norvegicus [3]): -4%; Control (Rattus norvegicus [4]): -27%
2 | COP(=O)(OC)C(Cl)(Cc1ccc(Cl)cc1)P(=O)(OC)OC | – | – | – | – | Control (Rattus norvegicus [1]): 81%; Control (Rattus norvegicus [2]): 10%; Control (Rattus norvegicus [3]): 7%; Control (Rattus norvegicus [4]): 11%
3 | COP(=O)(OC)C(Cl)(CCCc1ccccc1)P(=O)(OC)OC | – | – | – | – | Control (Rattus norvegicus [1]): -9%; Control (Rattus norvegicus [2]): 26%; Control (Rattus norvegicus [3]): 24%; Control (Rattus norvegicus [4]): -36%
4 | CCCCCCCCCCCCCCOc1ccc(CC(P(=O)(OC)OC)P(=O)(OC)OC)cc1 | – | – | – | – | Control (Rattus norvegicus [1]): 14%; Control (Rattus norvegicus [2]): 20%; Control (Rattus norvegicus [3]): 10%; Control (Rattus norvegicus [4]): 4%
5 | COP(=O)(OC)OC(c1ccc(Cl)cc1)P(=O)(OC)OC (stereo not given) [MIFOBATE] | 157 | 0 | 26 | 180 | Control (Rattus norvegicus [8]): 26%; Control (Rattus norvegicus [9]): 17%; Control (Rattus norvegicus [10]): 0%; Control (Rattus norvegicus [12]): 52%
6 | CCCCCCCCCCCCCCCC(O)(P(=O)(OC)OC)P(=O)(OC)OC | – | – | – | – | Control (Rattus norvegicus [1]): -38%; Control (Rattus norvegicus [2]): -3%; Control (Rattus norvegicus [3]): 4%; Control (Rattus norvegicus [4]): 14%
7 | CCOC(=O)C(C)(C)Oc1ccc(Cl)cc1 [CLOFIBRATE] | – | – | – | – | Control (Rattus norvegicus [13]): -34%; Control (Rattus norvegicus [14]): 28%; Control (Rattus norvegicus [15]): -53%; Control (Rattus norvegicus [16]): -22%
8 | CC(C)OC(=O)C(C)(C)Oc1ccc(C(=O)c2ccc(Cl)cc2)cc1 [FENOFIBRATE] | – | – | – | – | Control (Rattus norvegicus [13]): -45%; Control (Rattus norvegicus [14]): 12%; Control (Rattus norvegicus [15]): -80%; Control (Rattus norvegicus [16]): -19%
9 | CCOP(=O)(OCC)C(Cl)(CCCc1ccccc1)P(=O)(OCC)OCC | – | – | – | – | Control (Rattus norvegicus [1]): -23%; Control (Rattus norvegicus [2]): -2%; Control (Rattus norvegicus [3]): 27%; Control (Rattus norvegicus [4]): -4%
10 | C[C@]12CC[C@@H]3c4ccc(O)cc4CC[C@H]3[C@@H]1CC[C@@H]2O [ESTRADIOL] | – | – | – | – | Control (Rattus norvegicus [17]): -83%; Control (Rattus norvegicus [18]): -47%; Control (Rattus norvegicus [19]): -77%; Control (Rattus norvegicus [20]): -51%
11 | COP(=O)(OC)C(Cl)(CCCOc1ccccc1)P(=O)(OC)OC | – | – | – | – | Control (Rattus norvegicus [1]): -42%; Control (Rattus norvegicus [2]): 57%; Control (Rattus norvegicus [3]): 15%; Control (Rattus norvegicus [4]): -3%
12 | COP(=O)(OC)C(CCCc1ccccc1)P(=O)(OC)OC | 52 | 42 | 33 | 49 | –
13 | O=P(O)(O)C(Cc1ccccc1)P(=O)(O)O | -8 | -11 | 3 | -10 | –
14 | COP(=O)(OC)OC(CC(C)(C)C)P(=O)(OC)OC (stereo not given) | 47 | -9 | 18 | 44 | –
15 | CC(C)OP(=O)(OC(C)C)OC(c1ccc(Cl)cc1)P(=O)(OC(C)C)OC(C)C (stereo not given) | -34 | -37 | -20 | -46 | –
16 | CCOP(=O)(OCC)C(CCCc1ccccc1)P(=O)(OCC)OCC | 62 | 46 | 17 | 33 | –
17 | COP(=O)(O)C(CCCc1ccccc1)P(=O)(O)OC (stereo not given) | -9 | 9 | 11 | -23 | –
18 | COP(=O)(OC)OC(c1ccc(C)cc1)P(=O)(OC)OC (stereo not given) | 4 | -33 | -8 | 47 | –
19 | COP(=O)(OC)C(O)(c1ccc(C)cc1)P(=O)(OC)OC | 19 | 43 | 19 | 68 | –
20 | COP(=O)(OC)OC(c1ccc(C(F)(F)F)cc1)P(=O)(OC)OC (stereo not given) | 22 | 4 | 3 | 29 | –
21 | COP(=O)(OC)OC(C(C)(C)c1ccc(Cl)cc1)P(=O)(OC)OC (stereo not given) | 56 | -7 | 37 | 59 | –
22 | COP(=O)(OC)OC(C1CCCCC1)P(=O)(OC)OC (stereo not given) | 5 | -46 | 0 | -20 | –
23 | COP(=O)(OC)C(O)(C(C)(C)Oc1ccc(Cl)cc1)P(=O)(OC)OC | 8 | -33 | 26 | -8 | –
24 | CCCCCC(O)(P(=O)(OC)OC)P(=O)(OC)OC | -16 | -21 | 10 | -17 | –
